Target: T1, Neuropeptide Y receptor type 5 (Homo sapiens, UniProt Q15761)
T1 sequence (Q15761 whole entry): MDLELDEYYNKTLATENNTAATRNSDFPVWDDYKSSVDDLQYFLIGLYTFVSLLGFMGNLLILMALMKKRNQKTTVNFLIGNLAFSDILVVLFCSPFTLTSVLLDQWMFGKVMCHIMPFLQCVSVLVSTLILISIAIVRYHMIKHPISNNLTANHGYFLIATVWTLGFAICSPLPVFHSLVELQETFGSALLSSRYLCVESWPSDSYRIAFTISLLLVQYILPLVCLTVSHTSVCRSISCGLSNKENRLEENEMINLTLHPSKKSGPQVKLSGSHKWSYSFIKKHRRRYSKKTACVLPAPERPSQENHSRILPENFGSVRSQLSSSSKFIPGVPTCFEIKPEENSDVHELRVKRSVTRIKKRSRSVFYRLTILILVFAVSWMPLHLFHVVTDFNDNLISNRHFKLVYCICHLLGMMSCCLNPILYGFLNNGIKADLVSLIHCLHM
Assay: Affinity for human neuropeptide Y receptor Y5, binding was evaluated in an in vitro radioligand [125I]PYY binding assay
How it was run: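 HEK 293 cells expressing human Y5 receptor, harvested in PBS and homogenized in sucrose buffer; membranes washed by repeated 48000g spins and resuspended in MEM/Earle's assay buffer (25 mM HEPES, 0.1% BSA, STI, Pefabloc, pH 7.4). Membranes (200 µg tissue) incubated with compounds and 0.15 nM [125I]PYY, 2 h at 30 °C. Nonspecific binding defined with 1 µM PYY. Filtration read-out; IC50 by nonlinear regression, averaging at least two 6-point curves.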

Structure (SMILES) | IC50
Cc1ccc(-c2cc3nc(C)nc(N4CCCCC4)c3[nH]2)cc1 [2-Methyl-4-piperidin-1-yl-6-p-tolyl-5H-pyrrolo[3,2-d]pyrimidine] | 0.5 nM
Cc1nc(N2CCCCC2)c2[nH]c(-c3ccc(C)o3)cc2n1 [2-Methyl-6-(5-methyl-furan-2-yl)-4-piperidin-1-yl-5H-pyrrolo[3,2-d]pyrimidine] | 0.5 nM
